According to publication PMC2828537 (Pflugers Archiv : European journal of physiology, 2009):
Structures can show the parent of a compound that is named as a salt. Marks after values point to notes of the source that are not given here.

Columns and labels:
rat TRPA1 = rat TRPA1 (Rattus norvegicus, UniProt Q6RI86); assay: Two-electrode voltage clamp of Xenopus oocytes expressing rat TRPA1; assay type: cell-based; settings: for effect on current in TRPA1-expressing oocytes: 300 µM; for current evoked by agonist alone, % of that evoked by 30 µM FFA: 3 µM agonist alone; for interaction with AITC, CA, or cold on channel activation: 30 µM fenamate with 3 µM AITC or CA, or 14°C; for EC50: nominally Ca2+-free bath
[1] = biological target: T1, human TRPA1 endogenously expressed in WI-38 fibroblasts (Homo sapiens, UniProt O75762); assay: Fluo4 [Ca2+]i assay in WI-38 fibroblasts; assay type: cell-based; settings: for agonist effect on Fluo4 fluorescence ([Ca2+]i) in WI-38 cells: 300 µM; for antagonist effect on the response induced by FFA or AITC: 100 µM added 2 min before the agonist, data not shown; for effect of antagonist on response to AITC / effect of antagonist preincubation on response to FFA: antagonist 20 µM; for effect of antagonist on response to AITC: AITC 33 µM; for effect of antagonist preincubation on response to FFA: FFA 33 µM
HEK293 cells = assay: Fluo4 [Ca2+]i assay in parental HEK293 cells; assay type: cell-based; settings: 300 µM
Summary of the method: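 Wild-type HEK293 cells in DMEM (4.5 mg/ml glucose, 10% heat-inactivated FBS, penicillin/streptomycin), plated on polyornithine-treated wells for 14–18 hrs. Loaded with Fluo4-AM (2 µM, 60 min, 37°C) in ECS with 2 mM probenecid, then washed. Test compound was given robotically at 300 µM final. Fluorescence was read on a plate reader at ex 494/em 525 nm, 0.67 Hz, 20–25°C.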

human TRPA1 = human TRPA1 (Homo sapiens, UniProt O75762); assay: Fluo4 [Ca2+]i assay in HEK-A1 cells; assay type: cell-based; settings: for nH (Hill coefficient): HEK-A1 cells
[2] = test system: TRPA1 channels heterologously expressed in mammalian cells and Xenopus oocytes; settings: read-out: EC50 reported in the literature; as low as; cited from earlier work
[3] = biological target: T1, human TRPA1 endogenously expressed in WI-38 fibroblasts; assay: Whole-cell recordings of WI-38 cells; assay type: cell-based; settings: ruthenium red 30 µM in the bath
Summary of the method: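 WI-38 cells grown in MEM with 10% heat-inactivated FBS and penicillin/streptomycin at 37°C, 5% CO₂. Cells were detached with 0.05% trypsin plus 0.53 mM EDTA in Ca²⁺/Mg²⁺-free HBSS for 5–10 min, held at 37°C, then settled on polyornithine-coated coverslips for 3–5 min before perfusion. Whole-cell voltage clamp was sampled at 5 kHz, with 100 ms ramps from −100 to +100 mV (holding −60 mV) applied every 0.5 s.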

[4] = biological target: human TRPA1 Cys621Ser, Cys641Ser and Cys665Ser triple mutant (Homo sapiens, UniProt O75762, C621S/C641S/C665S); assay: Currents of human TRPA1 triple cysteine mutant; assay type: cell-based; settings: HH, unpublished results
Chain of human TRPA1 Cys621Ser, Cys641Ser and Cys665Ser triple mutant (O75762 whole entry C621S/C641S/C665S): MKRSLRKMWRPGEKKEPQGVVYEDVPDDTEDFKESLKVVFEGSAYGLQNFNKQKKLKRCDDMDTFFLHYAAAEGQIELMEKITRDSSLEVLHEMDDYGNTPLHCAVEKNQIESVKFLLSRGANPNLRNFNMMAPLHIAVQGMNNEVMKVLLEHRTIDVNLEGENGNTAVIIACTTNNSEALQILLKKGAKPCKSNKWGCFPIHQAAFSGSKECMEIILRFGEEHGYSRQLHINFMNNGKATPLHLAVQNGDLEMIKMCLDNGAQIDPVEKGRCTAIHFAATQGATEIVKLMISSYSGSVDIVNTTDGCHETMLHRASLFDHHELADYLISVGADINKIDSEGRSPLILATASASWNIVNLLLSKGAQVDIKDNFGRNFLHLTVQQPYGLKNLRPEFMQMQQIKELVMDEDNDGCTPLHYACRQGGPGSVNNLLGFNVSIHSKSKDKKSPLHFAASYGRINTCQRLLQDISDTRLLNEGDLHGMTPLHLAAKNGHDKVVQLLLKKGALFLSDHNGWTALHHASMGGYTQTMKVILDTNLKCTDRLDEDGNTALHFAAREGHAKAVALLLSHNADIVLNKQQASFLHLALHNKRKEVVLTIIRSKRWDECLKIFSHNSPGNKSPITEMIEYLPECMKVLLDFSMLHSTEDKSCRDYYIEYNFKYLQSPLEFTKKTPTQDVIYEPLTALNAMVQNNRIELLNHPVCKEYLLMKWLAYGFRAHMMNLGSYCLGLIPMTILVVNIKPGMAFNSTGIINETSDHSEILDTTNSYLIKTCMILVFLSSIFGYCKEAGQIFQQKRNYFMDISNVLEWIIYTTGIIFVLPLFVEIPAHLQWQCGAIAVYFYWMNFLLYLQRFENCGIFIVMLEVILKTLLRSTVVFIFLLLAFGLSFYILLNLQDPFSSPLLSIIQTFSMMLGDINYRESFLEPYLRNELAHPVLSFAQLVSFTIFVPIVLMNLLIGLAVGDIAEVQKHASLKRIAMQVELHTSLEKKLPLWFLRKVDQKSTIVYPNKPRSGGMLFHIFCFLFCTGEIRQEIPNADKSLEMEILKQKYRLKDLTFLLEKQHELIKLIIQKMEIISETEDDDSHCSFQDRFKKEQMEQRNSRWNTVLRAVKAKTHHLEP

Chain of human TRPA1 (O75762 whole entry): as the sequence (O75762 whole entry C621S/C641S/C665S) above, with S621C, S641C, S665C counted along it
T1 sequence (O75762 whole entry): as the sequence (O75762 whole entry C621S/C641S/C665S) above, with S621C, S641C, S665C counted along it
Chain of rat TRPA1 (Q6RI86 whole entry): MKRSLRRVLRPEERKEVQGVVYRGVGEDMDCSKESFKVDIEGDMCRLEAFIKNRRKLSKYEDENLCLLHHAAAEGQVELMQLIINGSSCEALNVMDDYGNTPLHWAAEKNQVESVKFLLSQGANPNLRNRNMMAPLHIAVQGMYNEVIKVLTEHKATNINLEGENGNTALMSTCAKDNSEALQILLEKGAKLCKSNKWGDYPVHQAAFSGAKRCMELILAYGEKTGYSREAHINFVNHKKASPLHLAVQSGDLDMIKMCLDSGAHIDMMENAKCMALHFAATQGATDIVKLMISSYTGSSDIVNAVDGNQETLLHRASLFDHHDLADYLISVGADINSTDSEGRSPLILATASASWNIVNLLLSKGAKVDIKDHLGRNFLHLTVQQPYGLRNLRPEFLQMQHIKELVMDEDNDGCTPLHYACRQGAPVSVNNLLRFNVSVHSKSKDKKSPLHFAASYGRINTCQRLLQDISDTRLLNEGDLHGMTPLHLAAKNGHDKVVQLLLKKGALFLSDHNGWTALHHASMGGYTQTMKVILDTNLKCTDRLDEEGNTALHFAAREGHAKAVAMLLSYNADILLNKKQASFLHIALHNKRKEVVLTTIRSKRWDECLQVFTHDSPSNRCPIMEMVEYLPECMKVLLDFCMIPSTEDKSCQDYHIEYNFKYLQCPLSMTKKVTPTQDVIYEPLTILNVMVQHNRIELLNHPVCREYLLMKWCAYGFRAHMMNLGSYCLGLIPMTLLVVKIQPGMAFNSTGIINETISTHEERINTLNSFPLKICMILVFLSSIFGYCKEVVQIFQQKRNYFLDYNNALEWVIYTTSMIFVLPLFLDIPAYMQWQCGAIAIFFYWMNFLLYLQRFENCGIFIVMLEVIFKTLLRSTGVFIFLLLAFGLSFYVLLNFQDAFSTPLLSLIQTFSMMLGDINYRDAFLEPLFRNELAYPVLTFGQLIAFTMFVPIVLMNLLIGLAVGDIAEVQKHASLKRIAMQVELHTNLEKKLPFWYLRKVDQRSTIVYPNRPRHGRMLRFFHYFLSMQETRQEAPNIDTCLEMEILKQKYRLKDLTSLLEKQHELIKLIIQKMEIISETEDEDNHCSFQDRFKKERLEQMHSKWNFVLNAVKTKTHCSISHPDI

Row | SMILES | effect on current in TRPA1-expressing oocytes (rat TRPA1) | EC50 [1] [µM] | agonist effect on Fluo4 fluorescence ([Ca2+]i) in WI-38 cells [1] | nH (Hill coefficient) ([1]; WI-38 cells) | effect on Fluo4 fluorescence in HEK293 cells (HEK293 cells) | other results
1 | C=CCN=C=S [AITC, allyl isothiocyanate] |  |  | rapid fluorescence increase | 1.0 ± 0.1 |  | current evoked by agonist alone, % of that evoked by 30 µM FFA (rat TRPA1; +100 mV): 45 ± 14%; current evoked by agonist alone, % of that evoked by 30 µM FFA (rat TRPA1; −100 mV): 51 ± 10%; EC50 [2]: 5 µM; nH (Hill coefficient) (human TRPA1): 0.8 ± 0.1
2 | N.N.N.N.N.N.N.N.N.N.N.N.N.N.[Cl-].[Cl-].[Cl-].[Cl-].[Cl-].[Cl-].[O-2].[O-2].[Ru+3].[Ru+3].[Ru+4] [ruthenium red] |  |  |  |  |  | effect of antagonist on response to AITC [1]: blocked; IC50 ([1]; read-out: IC50 for inhibition of the response to FFA, curve not shown): 2.1 µM; effect on FFA-induced whole-cell currents [3]: completely abolished
3 | O=C/C=C/c1ccccc1 [CA, cinnamaldehyde] |  | 400 ± 41 | rapid fluorescence increase | 0.9 ± 0.1 |  | current evoked by agonist alone, % of that evoked by 30 µM FFA (rat TRPA1; +100 mV): 44 ± 16%; current evoked by agonist alone, % of that evoked by 30 µM FFA (rat TRPA1; −100 mV): 45 ± 8%; EC50 [2]: 6.5 µM
4 | CC(=C\c1ccc(Cl)cc1)/C(C)=N/O [AP-18] |  |  |  |  |  | effect of antagonist on response to AITC [1]: blocked; effect of antagonist preincubation on response to FFA [1]: inhibited
5 | NCCOB(c1ccccc1)c1ccccc1 [2APB, 2-aminoethoxydiphenyl borate] |  |  |  |  |  | concentration-response curve in triple cysteine mutant [4]: right-shifted
6 | CC1CCC(C(C)C)C(O)C1 (stereo not drawn) [menthol] |  |  |  |  |  | concentration-response curve in triple cysteine mutant [4]: right-shifted
7 | COC(=O)C1=C(C)NC(C)=C(C(=O)OC)C1c1ccccc1[N+](=O)[O-] [nifedipine] |  | 157 ± 8 | rapid fluorescence increase | 1.1 ± 0.1 |  | EC50 [2]: 0.4 µM; EC50 (human TRPA1): 140 ± 23 µM; nH (Hill coefficient) (human TRPA1): 1.0 ± 0.1
8 | CC(C)c1ccc(NC(=O)Cn2cnc3c2c(=O)n(C)c(=O)n3C)cc1 [HC-030031] |  |  |  |  |  | effect of antagonist on response to AITC [1]: blocked; effect of antagonist preincubation on response to FFA [1]: inhibited
9 | CC(C)Cc1ccc([C@H](C)C(=O)O)cc1 [ibuprofen, (S)-(+)-ibuprofen] |  |  | did not act as agonists |  |  | 
10 | C=CC=O [acrolein] |  |  | rapid fluorescence increase | 1.0 ± 0.1 |  | EC50 [2]: 0.8 µM

Now from value to molecule, other results behind:

Row | effect on current in TRPA1-expressing oocytes (rat TRPA1) | EC50 [1] [µM] | agonist effect on Fluo4 fluorescence ([Ca2+]i) in WI-38 cells [1] | nH (Hill coefficient) ([1]; WI-38 cells) | SMILES | effect on Fluo4 fluorescence in HEK293 cells (HEK293 cells) | other results
11 | caused current increases | 342 ± 6 | increased the Fluo4 fluorescence | 1.5 ± 0.1 | CC(C(=O)O)c1ccc(-c2ccccc2)c(F)c1 (racemic) [flurbiprofen, (±)-flurbiprofen] | little effect | EC50 (human TRPA1): 310 ± 66 µM; nH (Hill coefficient) (human TRPA1): 2.0 ± 0.3
12 | did not have an effect |  | fail to activate |  | O=C(c1ccccc1)c1ccc2n1CCC2C(=O)O (stereo not drawn) [ketorolac, ketorolac tromethamine salt] |  | antagonist effect on the response induced by FFA or AITC [1]: do not act as antagonists
13 | did not have an effect |  | fail to activate |  | COc1ccc2cc([C@H](C)C(=O)O)ccc2c1 [naproxen, (S)-naproxen] |  | antagonist effect on the response induced by FFA or AITC [1]: do not act as antagonists
14 |  |  | did not act as agonists |  | CC(=O)Oc1ccccc1C(=O)O [acetylsalicylic acid, Acetylsalicylic acid] |  | 
15 | caused current increases | 470 ± 54 | increased the Fluo4 fluorescence |  | COc1ccc2c(c1)c(CC(=O)O)c(C)n2C(=O)c1ccc(Cl)cc1 [indomethacin] | little effect | nH (Hill coefficient), fixed to make the fit ([1]; WI-38 cells, nH was fixed to 1.5): 1.5 ^b
16 | very weak activator | > 500 | increased the Fluo4 fluorescence |  | CC(C(=O)O)c1cccc(C(=O)c2ccccc2)c1 (stereo not drawn) [ketoprofen, Ketoprofen] | little effect | 
17 | caused current increases |  | increased the Fluo4 fluorescence | 1.3 ± 0.2 | O=C(O)Cc1ccccc1Nc1c(Cl)cccc1Cl [diclofenac, Diclofenac sodium salt] | little effect | 
18 |  | 28 ± 3 | increased the Fluo4 fluorescence | 1.4 ± 0.2 | O=C(O)c1cccnc1Nc1cccc(C(F)(F)F)c1 [NFA, niflumic acid] | little effect | threshold of activation (rat TRPA1): 10 to 30 µM; interaction with AITC, CA, or cold on channel activation (rat TRPA1): positive synergistic effects; Hill co-efficient at +100 mV (rat TRPA1; +100 mV): 2.6 ± 0.3; EC50 (rat TRPA1; EC50 for current activation at +100 mV, +100 mV): 240 ± 12 µM; EC50 (rat TRPA1; EC50 for current activation at −100 mV, −100 mV): 540 ± 27 µM; Hill co-efficient at −100 mV (rat TRPA1; −100 mV): 2.1 ± 0.2
19 |  |  | increased the Fluo4 fluorescence | 1.5 ± 0.2 | Cc1cccc(Nc2ccccc2C(=O)O)c1C [MFA, mefenamic acid] | little effect | interaction with AITC, CA, or cold on channel activation (rat TRPA1): positive synergistic effects
